Values after ≈ are worked out from the molar mass of the structure shown.
Key:
Staphylococcus aureus [1] = test: Antibacterial activity against methicillin-susceptible Staphylococcus aureus 209P after 24 hrs by microdilution method; format: functional
Method in brief: (§1)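 Broth microdilution in Mueller-Hinton broth with 0.85% NaCl, inoculum about 10^5 CFU per 100 μL. Compounds were diluted in water from 25.6 mg/mL stocks to final 2-fold series of 0.062–128 μg/mL. Plates were incubated 24 h at 35 °C. MIC was the lowest concentration at which all triplicate wells were clear, from three independent determinations.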

Enterococcus [2] = test: Antibacterial activity against vancomycin resistant Enterococcus FN-1 after 24 hrs by microdilution method; format: functional; conditions: FN-1, 24 h; method in brief: as §1
Enterococcus [3] = test: Antibacterial activity against vancomycin resistant Enterococcus NCTC 12201 after 24 hrs by microdilution method; format: functional; conditions: NCTC 12201, 24 h; method in brief: as §1
Staphylococcus aureus [4] = test: Antibacterial activity against vancomycin-intermediate Staphylococcus aureus Mu50 after 24 hrs by microdilution method; format: functional; conditions: Mu50, 24 h; method in brief: as §1
Staphylococcus aureus [5] = test: Antibacterial activity against methicillin-resistant Staphylococcus aureus OM481 after 24 hrs by microdilution method; format: functional; conditions: OM481, 24 h; method in brief: as §1
Staphylococcus aureus [6] = test: Antibacterial activity against methicillin-resistant Staphylococcus aureus OM584 after 24 hrs by microdilution method; format: functional; conditions: OM584, 24 h; method in brief: as §1
Staphylococcus aureus [7] = test: Antibacterial activity against methicillin-resistant Staphylococcus aureus N315 after 24 hrs by microdilution method; format: functional; conditions: N315, 24 h; method in brief: as §1
Staphylococcus aureus [8] = test: Antibacterial activity against methicillin-resistant Staphylococcus aureus COL after 24 hrs by microdilution method; format: functional; method in brief: as §1
Streptococcus pneumoniae = test: Antibacterial activity against Streptococcus pneumoniae R6 after 24 hrs by microdilution method; format: functional; conditions: R6, 24 h
Method in brief: (§2)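 Broth microdilution in Mueller-Hinton broth with 0.85% NaCl, inoculum about 10^5 CFU per 100 μL. Compounds diluted from 25.6 mg/mL stocks in water to 2-fold series, final 0.062–128 μg/mL. […] Three independent determinations.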

Pseudomonas aeruginosa = test: Antibacterial activity against Pseudomonas aeruginosa PAO1 after 24 hrs by microdilution method; format: functional; conditions: PAO1, 24 h; method in brief: as §2
Escherichia coli = test: Antibacterial activity against Escherichia coli K-12 after 24 hrs by microdilution method; format: functional; conditions: K-12, 24 h; method in brief: as §2
[9] = Inhibition of Escherichia coli DNA gyrase assessed as inhibition of pBR322 supercoiling by densitometry
Method in brief: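 One unit of E. coli gyrase with 0.5 μg relaxed pBR322 DNA, 37 °C, 30 min. Stopped with sucrose/EDTA dye, run on 1.0% agarose in TAE. IC50 from densitometry via log-interpolation equation.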

[10] = Inhibition of Staphylococcus aureus DNA Topoisomerase 4-mediated decatenation of kDNA after 30 mins by densitometry
Method in brief: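 Purchased S. aureus topoIV, one unit with 200 ng kDNA, 37 °C, 30 min. Products resolved on 1.0% agarose in TAE. IC50 of decatenation from densitometry by interpolation equation, at least three determinations.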

[11] = Inhibition of Escherichia coli DNA topoisomerase 4 subunit ParC/DNA topoisomerase 4 subunit ParE-mediated decatenation of kDNA by densitometry
Method in brief: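 Purchased E. coli topoIV kit enzyme, one unit with 200 ng kDNA, 37 °C, 30 min. Buffer: 50 mM HEPES-KOH pH 7.6, 5 mM magnesium acetate, 100 mM potassium glutamate, 10 mM DTT, 1 mM ATP, 40% glycerol. Gel on 1.0% agarose in TAE. IC50 of decatenation from densitometry by interpolation equation, at least three determinations.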

Mus musculus [12] = test: Toxicity in mouse at 100 mg/kg, iv administered for 4 days assessed as transient seizure like reaction measured after 10 mins of compound administration; format: organism-based; parameters: dose 100 mg/kg, route intravenous; conditions: in vivo
Mus musculus [13] = test: Toxicity in mouse at 100 mg/kg, iv administered for 4 days assessed as transient seizure like reaction measured after 1 day of compound administration; format: organism-based; parameters: dose 100 mg/kg, route intravenous; conditions: in vivo, 24 h
Mus musculus [14] = test: Toxicity in iv dosed mouse assessed as incidence of mortality measured 14 days post dose; format: organism-based; conditions: in vivo, 336 h
Method in brief: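 Male mice (n = 4), 15–30 g, given water only for 12 h beforehand. Dosed intravenously by tail vein in 50% PEG in saline at 10, 50 or 100 mg/kg/day for 4 days (total dose volume 20 mL/kg). Weight gain, mobility and mortality were observed up to 14 days.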

[15] = Ratio IC50 for Escherichia coli DNA topoisomerase 4 ParC/DNA topoisomerase 4 subunit ParE-mediated decatenation of kDNA to IC50 for Staphylococcus aureus DNA topoisomerase 4 subunit B-mediated decatenation of kDNA
Mus musculus [16] = test: Toxicity in mouse at 10 mg/kg, iv administered for 4 days measured after 14 days; format: organism-based; parameters: dose 10 mg/kg, route intravenous; conditions: in vivo, 336 h
Mus musculus [17] = test: Toxicity in mouse at 50 mg/kg, iv administered for 4 days measured after 14 days; format: organism-based; parameters: dose 50 mg/kg, route intravenous; conditions: in vivo, 336 h
[18] = Intestinal absorption in Wistar rat at 1 mg/mL, injected into small intestine, measured after 1 hr by UV-spectrophotometric analysis; conditions: in situ, intestinal injection
Enterococcus [19] = test: Ratio MIC for vancomycin to compound for vancomycin-resistant Enterococcus FN-1; format: functional

| SMILES | MIC (Staphylococcus aureus [1]) [µg/mL] | MIC (Enterococcus [2]) [µg/mL] | MIC (Enterococcus [3]) [µg/mL] | MIC (Staphylococcus aureus [4]) [µg/mL] | MIC (Staphylococcus aureus [5]) [µg/mL] | MIC (Staphylococcus aureus [6]) [µg/mL] | MIC (Staphylococcus aureus [7]) [µg/mL] | MIC (Staphylococcus aureus [8]) [µg/mL] | MIC (Streptococcus pneumoniae) [µg/mL] | MIC (Pseudomonas aeruginosa) [µg/mL] | MIC (Escherichia coli) [µg/mL] | IC50 [9] [nM] | IC50 [10] [nM] | IC50 [11] [nM] | other results |
| --- | --- | --- | --- | --- | --- | --- | --- | --- | --- | --- | --- | --- | --- | --- | --- |
| O=C(OC[C@H]1O[C@@H](Oc2c(-c3ccc(O)c(O)c3)oc3cc(O)cc(O)c3c2=O)[C@H](OC(=O)c2ccc(F)cc2)[C@@H](O)[C@H]1O)c1ccc(F)cc1 | 4 (≈ 5.65 µM) | 4 (≈ 5.65 µM) | 4 (≈ 5.65 µM) | 2 (≈ 2.82 µM) | 2 (≈ 2.82 µM) | 2 (≈ 2.82 µM) | 8 (≈ 11.3 µM) | 8 (≈ 11.3 µM) | 4 (≈ 5.65 µM) | > 128 | > 128 | 380 | 520 | 11000 | – |
| O=C(CCc1ccc(F)cc1)OC[C@H]1O[C@@H](Oc2c(-c3ccc(O)c(O)c3)oc3cc(O)cc(O)c3c2=O)[C@H](OC(=O)CCc2ccc(F)cc2)[C@@H](O)[C@H]1O | 0.13 (≈ 0.17 µM) | 0.25 (≈ 0.327 µM) | 0.25 (≈ 0.327 µM) | 0.5 (≈ 0.654 µM) | 0.13 (≈ 0.17 µM) | 0.13 (≈ 0.17 µM) | 0.13 (≈ 0.17 µM) | 0.5 (≈ 0.654 µM) | 0.13 (≈ 0.17 µM) | > 128 | > 128 | 780 | 220 | 9160 | Activity (Mus musculus [12]): Toxic; Activity (Mus musculus [13]): Non-toxic; Activity (Mus musculus [14]): Non-toxic; Ratio IC50 [15]: 40; Activity (Mus musculus [16]): Non-toxic; Activity (Mus musculus [17]): Non-toxic; Fa at 1 h [18]: 76.6% |
| O=C(Cc1ccc(F)cc1)OC[C@H]1O[C@@H](Oc2c(-c3ccc(O)c(O)c3)oc3cc(O)cc(O)c3c2=O)[C@H](OC(=O)Cc2ccc(F)cc2)[C@@H](O)[C@H]1O | 1 (≈ 1.36 µM) | 0.5 (≈ 0.679 µM) | 0.5 (≈ 0.679 µM) | 1 (≈ 1.36 µM) | 1 (≈ 1.36 µM) | 1 (≈ 1.36 µM) | 1 (≈ 1.36 µM) | 8 (≈ 10.9 µM) | 1 (≈ 1.36 µM) | > 128 | > 128 | 1050 | 460 | 10200 | – |
| O=c1c(O[C@@H]2O[C@H](CO)[C@H](O)[C@H](O)[C@H]2O)c(-c2ccc(O)c(O)c2)oc2cc(O)cc(O)c12 [HYPEROSIDE] | > 128 | > 128 | > 128 | > 128 | > 128 | > 128 | > 128 | > 128 | > 128 | 32 (≈ 68.9 µM) | 16 (≈ 34.5 µM) | 100 | 70 | 3070 | – |
| O=C(CCc1ccc(F)cc1)Oc1cc(O)c2c(=O)c(OC(=O)CCc3ccc(F)cc3)c(-c3ccc(O)c(O)c3)oc2c1 | 64 (≈ 106 µM) | 64 (≈ 106 µM) | 32 (≈ 53.1 µM) | 32 (≈ 53.1 µM) | 16 (≈ 26.6 µM) | 16 (≈ 26.6 µM) | 16 (≈ 26.6 µM) | 32 (≈ 53.1 µM) | 32 (≈ 53.1 µM) | 64 (≈ 106 µM) | 64 (≈ 106 µM) | 720 | 290 | 6760 | Ratio (Enterococcus [19]): 2 |
| CCCc1ccc(C(=O)OC[C@H]2O[C@@H](Oc3c(-c4ccc(O)c(O)c4)oc4cc(O)cc(O)c4c3=O)[C@H](OC(=O)c3ccc(CCC)cc3)[C@@H](O)[C@H]2O)cc1 | 2 (≈ 2.64 µM) | 8 (≈ 10.6 µM) | 4 (≈ 5.29 µM) | 4 (≈ 5.29 µM) | 4 (≈ 5.29 µM) | 4 (≈ 5.29 µM) | 2 (≈ 2.64 µM) | 16 (≈ 21.1 µM) | 2 (≈ 2.64 µM) | > 128 | > 128 | 770 | 1930 | 10900 | – |
| CCOc1ccc(C(=O)OC[C@H]2O[C@@H](Oc3c(-c4ccc(O)c(O)c4)oc4cc(O)cc(O)c4c3=O)[C@H](OC(=O)c3ccc(OCC)cc3)[C@@H](O)[C@H]2O)cc1 | 4 (≈ 5.26 µM) | 8 (≈ 10.5 µM) | 8 (≈ 10.5 µM) | 4 (≈ 5.26 µM) | 4 (≈ 5.26 µM) | 4 (≈ 5.26 µM) | 8 (≈ 10.5 µM) | 16 (≈ 21 µM) | 4 (≈ 5.26 µM) | > 128 | > 128 | 430 | 1780 | 11300 | – |

From ChEMBL document CHEMBL1795235, “Quercetin diacylglycoside analogues showing dual inhibition of DNA gyrase and topoisomerase IV as novel antibacterial agents” (J Med Chem, 2011)
